Test results taken from ChEMBL document CHEMBL2331323, “Design, synthesis and anticancer properties of 5-arylbenzoxepins as conformationally restricted isocombretastatin A-4 analogs” (Eur J Med Chem, 2013).
Calls of active or inactive are those of the source. The rule behind the calls is not given here.

What was measured:
[1] = Growth inhibition of human H1299 cells after 72 hrs by Victor microtiter plate fluorimeter analysis; format: functional; details: NCI-H1299, 72 h
MDA-MB-231 [2] = test: Growth inhibition of hormone-independent human MDA-MB-231 cells after 72 hrs by Victor microtiter plate fluorimeter analysis; format: functional; details: MDA-MB-231, 72 h
K562 [3] = test: Growth inhibition of human K562 cells after 72 hrs by Victor microtiter plate fluorimeter analysis; format: functional; details: K562, 72 h
HCT-116 [4] = test: Growth inhibition of human HCT116 cells after 72 hrs by Victor microtiter plate fluorimeter analysis; format: functional
[5] = Inhibition of sheep brain tubulin polymerization assessed as decrease in rate of microtubule assembly by fluorimeter analysis; parameters: species or system Ovis aries
In short: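 Sheep brain tubulin purified by two assembly–disassembly cycles, at about 2-3 mg/mL in 0.1 M MES, 0.5 mM MgCl₂, 1 mM EGTA, 1 mM GTP, pH 6.6. Assembly followed by DAPI fluorescence at 37 °C. IC50 is the concentration halving the maximum assembly rate versus no compound. Measured the same day as the isoCA-4 reference.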

Ovis aries = organism: Ovis aries; test: Ratio of compound IC50 to isoCA-4 IC50 for sheep brain tubulin polymerization by fluorimeter analysis
HCT-116 [6] = test: Induction of cell cycle arrest in human HCT116 cells assessed as accumulation of cells in G2/M phase at 5 nM after 24 hrs by propidium iodide staining based flow cytometry; format: functional
In short: (§1)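 Exponentially growing cells exposed to compound at 5 nM, or DMSO, for 24 h. Cell-cycle distribution determined by flow cytometry after standard propidium iodide staining.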

K562 [7] = test: Induction of cell cycle arrest in human K562 cells assessed as accumulation of cells in G2/M phase at 5 nM after 24 hrs by propidium iodide staining based flow cytometry; format: functional; in short: as §1
MDA-MB-231 [8] = test: Induction of cell cycle arrest in human MDA-MB-231 cells assessed as accumulation of cells in G2/M phase at 5 nM after 24 hrs by propidium iodide staining based flow cytometry; format: functional; in short: as §1
NCI-H1299 [9] = test: Induction of cell cycle arrest in human H1299 cells assessed as accumulation of cells in G2/M phase at 5 nM after 24 hrs by propidium iodide staining based flow cytometry; format: functional; in short: as §1
NCI-H1299 [10] = test: Induction of apoptosis in human H1299 cells assessed as increase in proteolytic activity of caspase 3/7 after 24 hrs by fluorimeter analysis; format: functional, cell-based
In short: (§2)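 Apo-ONE homogeneous caspase-3/7 kit. Cells seeded at 5 × 10⁴ per well and grown 24 h. Medium then replaced with compound at 1, 5 and 10 nM, or 0.1% DMSO as negative control, for 24 h. Caspase substrate and Apo-ONE buffer mix added, incubated 1 h, fluorescence read at 527 nm.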

HCT-116 [11] = test: Induction of apoptosis in human HCT116 cells assessed as increase in proteolytic activity of caspase 3/7 after 24 hrs by fluorimeter analysis; format: functional, cell-based; in short: as §2

Structure (SMILES)	GI50 (MDA-MB-231 [2])	GI50 (K562 [3])	GI50 (HCT-116 [4]; HCT-116, 72 h)	IC50 [5]	Ratio IC50 (Ovis aries)	GI50 [1]	further results
C=C(c1ccc(OC)c(O)c1)c1cc(OC)c(OC)c(OC)c1	4 nM	5 nM	3 nM	1500 nM	–	3 nM	–
COc1ccc2c(c1CCCCO)OCCCC2c1cc(OC)c(OC)c(OC)c1 (stereo not given)	–	–	–	–	–	–	GI50 (HCT-116 [4]): inactive
COc1ccc2c(c1)OCCC=C2c1cc(OC)c(OC)c(OC)c1	250 nM	100 nM	85 nM	3900 nM	2	180 nM	–
COc1ccc2c(c1N)OCCC=C2c1cc(OC)c(OC)c(OC)c1	8 nM	40 nM	22 nM	3600 nM	2	30 nM	–

Now from value to compound, other results behind:

GI50 (MDA-MB-231 [2])	GI50 (K562 [3])	GI50 (HCT-116 [4]; HCT-116, 72 h)	IC50 [5]	Ratio IC50 (Ovis aries)	Structure (SMILES)	GI50 [1]	further results
–	–	170 nM	–	–	COc1ccc2c(c1Br)OCCC=C2c1cc(OC)c(OC)c(OC)c1	–	–
28 nM	30 nM	25 nM	3200 nM	2	COc1cc(OC)cc(C2=CCCOc3c2ccc(OC)c3O)c1	32 nM	–
–	–	250 nM	–	–	COc1ccc2c(c1C#CCCO)OCCC=C2c1cc(OC)c(OC)c(OC)c1	–	–
–	–	2 nM	–	–	COc1ccc(/C=C\c2cc(OC)c(OC)c(OC)c2)cc1O [COMBRETASTATIN A4]	–	–
3 nM	8 nM	1.5 nM	3800 nM	2	COc1ccc2c(c1O)OCCC=C2c1cc(OC)c(OC)c(OC)c1	4.5 nM	Activity (HCT-116 [6]): Active; Activity (K562 [7]): Active; Activity (MDA-MB-231 [8]): Active; Activity (NCI-H1299 [9]): Active; Activity (NCI-H1299 [10]): Dose-dependent effect; Activity (HCT-116 [11]): Dose-dependent effect
15 nM	50 nM	20 nM	3300 nM	2	COc1ccc2c(c1O)OCCCC2c1cc(OC)c(OC)c(OC)c1 (stereo not given)	7 nM	–
